The text below walks through data of ChEMBL document CHEMBL1795294, “Modulation of the activity of histone acetyltransferases by long chain alkylidenemalonates (LoCAMs)” (Bioorg Med Chem, 2011).

SMILES strings stand for the structures. Activity calls are given as the source filed them. No cut-off for these calls is given here.

For data set [1], the system named is U-937. Nature of the data set: Inhibition of histone acetyltransferase in human U937 cells assessed as increase of acetylation of histone H3 at K18 at 50 uM after 24 hrs by Western blotting. Type of data set: cell-based. An outline of the steps:
(§1)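 U937 cells treated 24 h at 50 µM. Acid-extracted histones (Triton buffer lysis, then 0.2 M HCl overnight at 4 °C) immunoblotted with site-specific antibodies (H3K9/K14/K18/K56ac, H4K5/K8/K16ac, pan-acetyl H4; 1:1000). Loading checked by Ponceau Red staining, or by histone H1 for pan-acetyl H4.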
For orientation: Immunoblotting shows a protein as a band on a membrane.

The test system of data set [2] is U-937. Nature of the data set: Induction of granulocytic differentiation in human U937 after […] using propidium iodide staining by FACS analysis. It is filed as functional, cell-based. (In flow cytometry, cells or beads pass a laser one at a time.)
Data set [3] has as its system U-937. Put plainly: Inhibition of histone acetyltransferase in human U937 cells assessed as inhibition of acetylation of histone H3 at K56 at 50 uM after 24 hrs by Western blotting. Type of data set: cell-based. An outline of the steps:
as §1

Data set [4] relates to U-937. Put plainly: Inhibition of histone acetyltransferase in human U937 cells assessed as increase of histone H3 acetylation level at 50 uM after 15 mins by Western blotting. Type of data set: cell-based. Put shortly: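 U937 cells treated at 50 µM. Histones prepared by Triton extraction buffer lysis, then overnight 0.2 M HCl extraction at 4 °C, Bradford quantitation. Immunoblot with pan-acetyl-H3 antibody (1:1000), Ponceau Red staining as loading check.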

Data set [5] has as its system U-937. Nature of the data set: Induction of apoptosis in human U937 cells after 30 hrs using annexin V/propidium iodide double-staining by FACS analysis. Type of data set: functional, cell-based. As to conditions: U-937, 30 h. Put shortly:
(§2)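 U937 cells at 200,000 cells/mL, 37 °C, 5% CO2, exposed 30 h at 50 or 25 µM. Dose–response runs used 5–200 µM, with IC50 taken as the concentration giving 50% apoptosis. Annexin V/propidium iodide double staining, apoptotic subpopulations counted by FACS. Three independent experiments, mean ± SD.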

Data set [6] has as its system U-937. Put plainly: Cell cycle arrest in human U937 cells assessed as accumulation at S phase at 50 uM after 30 hrs using propidium iodide staining by flow cytometry. Type of data set: functional, cell-based. Put shortly:
(§3)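 U937 cells kept at 200,000 cells/mL, 37 °C, 5% CO2, treated 30 h at 50 or 25 µM. Phase distribution by flow cytometry. Three independent experiments, mean ± SD.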

For data set [7], the target named is Histone acetyltransferase KAT2B (Homo sapiens) (UniProt Q92831). Put plainly: Inhibition of human recombinant KAT2B using histone H4 peptide as substrate at 50 uM after 2 hrs. Put shortly:
(§4)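 Human PCAF (200 ng) in KAT buffer with 10 µg histone H4 peptide (aa 2–24), 20 µM acetyl-CoA with 0.5 µCi/mL [3H]-acetyl-CoA, and compound at 50 µM final, 2 h at 37 °C. Spotted on P81 paper in triplicate, washed with TCA then acetone, scintillation counted. Activity given as % of untreated control (100%).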

The target in data set [8] is Albumin (Bos taurus, UniProt P02769). Nature of the data set: Binding affinity to bovine serum albumin by surface plasmon resonance assay. As to conditions: cattle.
Data set [9] deals with Histone acetyltransferase p300 (Homo sapiens) (UniProt Q09472). Nature of the data set: Binding affinity to His6-tagged immobilized human KAT3B catalytic domain expressed in Sf9 cells by surface plasmon resonance assay. (In general: Surface plasmon resonance follows binding to a sensor surface in real time, without labels.)
The subject of data set [10] is U-937. Nature of the data set: Induction of apoptosis in human U937 cells at 50 uM after 30 hrs using annexin V/propidium iodide double-staining by FACS analysis. Type of data set: functional. An outline of the steps:
as §2

The subject of data set [11] is U-937. Nature of the data set: Inhibition of histone acetyltransferase in human U937 cells assessed as inhibition of acetylation of histone H4 at K8 at 50 uM after 24 hrs by Western blotting. It is filed as cell-based. An outline of the steps: as §1
In data set [12] the test system is U-937. Nature of the data set: Inhibition of histone acetyltransferase in human U937 cells assessed as inhibition of acetylation of histone H4 at K16 at 50 uM after 24 hrs by Western blotting. Type of data set: cell-based. Put shortly: as §1
Data set [13] deals with CREB-binding protein (Homo sapiens) (UniProt Q92793). Put plainly: Inhibition of human recombinant KAT3A expressed in Escherichia coli BL21 using histone H4 peptide as substrate at 50 uM after 2 hrs relative to control. An outline of the steps: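 Recombinant CBP fragment (aa 1098–1877) from E. coli BL21, affinity purified. Spotted on P81 paper in triplicate, washed with TCA/acetone, scintillation DPM compared with negative control, expressed as %.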

In data set [14] the target is Histone acetyltransferase p300 (Homo sapiens) (UniProt Q09472). Nature of the data set: Binding affinity to immobilized His6-tagged human full-length KAT3B expressed in Sf9 cells by surface plasmon resonance assay.
Data set [15] concerns U-937. Put plainly: Inhibition of histone acetyltransferase in human U937 cells assessed as increase of acetylation of histone H3 at K9 at 50 uM after 24 hrs by Western blotting. Type of data set: cell-based. Put shortly: as §1
Data set [16] relates to U-937. Nature of the data set: Inhibition of histone acetyltransferase in human U937 cells assessed as increase of pan-acetylated histone H4 level at 50 uM after 24 hrs by Western blotting. It is filed as cell-based. Put shortly:
as §1

The test system of data set [17] is U-937. Put plainly: Inhibition of histone acetyltransferase in human U937 cells assessed as inhibition of acetylation of histone H4 at K5 at 50 uM after 24 hrs by Western blotting. It is filed as cell-based. Put shortly:
as §1

The subject of data set [18] is U-937. Nature of the data set: Inhibition of histone acetyltransferase in human U937 cells assessed as inhibition of acetylation of histone H3 at K14 at 50 uM after 24 hrs by Western blotting. It is filed as cell-based. Put shortly:
as §1

Data set [19] relates to MCF7. Nature of the data set: Inhibition of histone acetyltransferase in human MCF7 cells assessed as increase of alpha-tubulin acetylation level at 15 and 30 uM after 15 mins by Western blotting.
Data set [20] deals with U-937. Put plainly: Induction of apoptosis in human U937 cells at 25 uM after 30 hrs using annexin V/propidium iodide double-staining by FACS analysis. It is filed as functional, cell-based. An outline of the steps:
as §2

Data set [21] concerns MCF7. Nature of the data set: Inhibition of histone acetyltransferase in human MCF7 cells assessed as increase of alpha-tubulin acetylation level at 15 uM after 15 mins by Western blotting. It is filed as cell-based. An outline of the steps: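 MCF-7 cells grown in D-MEM at 200,000 cells/mL, 37 °C, 5% CO2, treated at 15 and 30 µM. Lysis in 50 mM Tris–HCl pH 7.4, 150 mM NaCl, 1% NP40, NaF, PMSF and protease inhibitors, 15 min at 4 °C. Bradford quantitation. Western blot with anti-acetyl-α-tubulin (1:1000), ERK1 as loading control.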

In data set [22] the test system is U-937. Put plainly: Cell cycle arrest in human U937 cells assessed as accumulation at S phase at 25 uM after 30 hrs using propidium iodide staining by flow cytometry. It is filed as functional, cell-based. Put shortly: as §3
Data set [23] relates to U-937. Put plainly: Inhibition of histone acetyltransferase in human U937 cells assessed as increase of acetylation of histone H3 at K14 at 50 uM after 24 hrs by Western blotting. It is filed as cell-based. Put shortly:
as §1

In data set [24] the target is Histone acetyltransferase KAT2B (Homo sapiens) (UniProt Q92831). Nature of the data set: Increase of human recombinant KAT2B acetylation activity using histone H4 peptide as substrate at 50 uM after 2 hrs. An outline of the steps:
as §4

The test system of data set [25] is U-937. Nature of the data set: Inhibition of histone acetyltransferase in human U937 cells assessed as increase of acetylation of histone H3 at K56 at 50 uM after 24 hrs by Western blotting. It is filed as cell-based. An outline of the steps: as §1
Data set [26] deals with U-937. Put plainly: Inhibition of histone acetyltransferase in human U937 cells assessed as increase of acetylation of histone H4 at K16 at 50 uM after 24 hrs by Western blotting. Type of data set: cell-based. Put shortly: as §1
In data set [27] the test system is U-937. Put plainly: Inhibition of histone acetyltransferase in human U937 cells assessed as increase of acetylation of histone H4 at K5 at 50 uM after 24 hrs by Western blotting. Type of data set: cell-based. Put shortly:
as §1

The target in data set [28] is Histone deacetylase (Homo sapiens) (UniProt Q13547+O15379+Q9UBN7+Q92769+Q9UQL6+Q8WUI4+Q9BY41+Q96DB2+P56524+Q9UKV0+Q969S8). Nature of the data set: Inhibition of HDAC in human U937 cells at 50 uM after 15 mins by Western blotting. Type of data set: cell-based. As to conditions: U-937.
In data set [29] the test system is U-937. Nature of the data set: Inhibition of histone acetyltransferase in human U937 cells assessed as increase of acetylation of histone H4 at K8 at 50 uM after 24 hrs by Western blotting. It is filed as cell-based. An outline of the steps:
as §1

Data set [30] has as its system U-937. Nature of the data set: Inhibition of histone acetyltransferase in human U937 cells assessed as inhibition of acetylation of histone H3 at K9 at 50 uM after 24 hrs by Western blotting. It is filed as cell-based. An outline of the steps: as §1
Data set [31] relates to U-937. Put plainly: Inhibition of histone acetyltransferase in human U937 cells assessed as inhibition of acetylation of histone H3 at K18 at 50 uM after 24 hrs by Western blotting. It is filed as cell-based. An outline of the steps: as §1
For data set [32], the system named is MCF7. Nature of the data set: Inhibition of histone acetyltransferase in human MCF7 cells assessed as increase of alpha-tubulin acetylation level after 15 mins by Western blotting. It is filed as cell-based.

Sequence of Albumin (P02769 whole entry, the tested form may be a part): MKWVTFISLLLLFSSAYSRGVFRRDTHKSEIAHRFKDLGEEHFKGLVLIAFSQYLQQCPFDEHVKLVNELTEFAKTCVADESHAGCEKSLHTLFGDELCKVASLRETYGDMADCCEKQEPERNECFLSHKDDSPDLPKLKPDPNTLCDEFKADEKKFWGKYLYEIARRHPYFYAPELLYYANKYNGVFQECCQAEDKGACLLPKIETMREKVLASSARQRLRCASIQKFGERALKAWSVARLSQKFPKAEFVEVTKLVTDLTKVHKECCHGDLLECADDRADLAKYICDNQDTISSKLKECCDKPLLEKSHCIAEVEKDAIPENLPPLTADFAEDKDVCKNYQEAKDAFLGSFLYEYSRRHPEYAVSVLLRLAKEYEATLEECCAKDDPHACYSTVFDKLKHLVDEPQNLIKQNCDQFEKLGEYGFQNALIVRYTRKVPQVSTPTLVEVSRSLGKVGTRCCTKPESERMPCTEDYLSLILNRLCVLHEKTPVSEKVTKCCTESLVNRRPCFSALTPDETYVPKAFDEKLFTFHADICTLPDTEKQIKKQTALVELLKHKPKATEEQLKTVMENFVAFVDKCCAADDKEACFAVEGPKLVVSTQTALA
Sequence of CREB-binding protein (Homo sapiens) (Q92793 2-2442 limits assumed): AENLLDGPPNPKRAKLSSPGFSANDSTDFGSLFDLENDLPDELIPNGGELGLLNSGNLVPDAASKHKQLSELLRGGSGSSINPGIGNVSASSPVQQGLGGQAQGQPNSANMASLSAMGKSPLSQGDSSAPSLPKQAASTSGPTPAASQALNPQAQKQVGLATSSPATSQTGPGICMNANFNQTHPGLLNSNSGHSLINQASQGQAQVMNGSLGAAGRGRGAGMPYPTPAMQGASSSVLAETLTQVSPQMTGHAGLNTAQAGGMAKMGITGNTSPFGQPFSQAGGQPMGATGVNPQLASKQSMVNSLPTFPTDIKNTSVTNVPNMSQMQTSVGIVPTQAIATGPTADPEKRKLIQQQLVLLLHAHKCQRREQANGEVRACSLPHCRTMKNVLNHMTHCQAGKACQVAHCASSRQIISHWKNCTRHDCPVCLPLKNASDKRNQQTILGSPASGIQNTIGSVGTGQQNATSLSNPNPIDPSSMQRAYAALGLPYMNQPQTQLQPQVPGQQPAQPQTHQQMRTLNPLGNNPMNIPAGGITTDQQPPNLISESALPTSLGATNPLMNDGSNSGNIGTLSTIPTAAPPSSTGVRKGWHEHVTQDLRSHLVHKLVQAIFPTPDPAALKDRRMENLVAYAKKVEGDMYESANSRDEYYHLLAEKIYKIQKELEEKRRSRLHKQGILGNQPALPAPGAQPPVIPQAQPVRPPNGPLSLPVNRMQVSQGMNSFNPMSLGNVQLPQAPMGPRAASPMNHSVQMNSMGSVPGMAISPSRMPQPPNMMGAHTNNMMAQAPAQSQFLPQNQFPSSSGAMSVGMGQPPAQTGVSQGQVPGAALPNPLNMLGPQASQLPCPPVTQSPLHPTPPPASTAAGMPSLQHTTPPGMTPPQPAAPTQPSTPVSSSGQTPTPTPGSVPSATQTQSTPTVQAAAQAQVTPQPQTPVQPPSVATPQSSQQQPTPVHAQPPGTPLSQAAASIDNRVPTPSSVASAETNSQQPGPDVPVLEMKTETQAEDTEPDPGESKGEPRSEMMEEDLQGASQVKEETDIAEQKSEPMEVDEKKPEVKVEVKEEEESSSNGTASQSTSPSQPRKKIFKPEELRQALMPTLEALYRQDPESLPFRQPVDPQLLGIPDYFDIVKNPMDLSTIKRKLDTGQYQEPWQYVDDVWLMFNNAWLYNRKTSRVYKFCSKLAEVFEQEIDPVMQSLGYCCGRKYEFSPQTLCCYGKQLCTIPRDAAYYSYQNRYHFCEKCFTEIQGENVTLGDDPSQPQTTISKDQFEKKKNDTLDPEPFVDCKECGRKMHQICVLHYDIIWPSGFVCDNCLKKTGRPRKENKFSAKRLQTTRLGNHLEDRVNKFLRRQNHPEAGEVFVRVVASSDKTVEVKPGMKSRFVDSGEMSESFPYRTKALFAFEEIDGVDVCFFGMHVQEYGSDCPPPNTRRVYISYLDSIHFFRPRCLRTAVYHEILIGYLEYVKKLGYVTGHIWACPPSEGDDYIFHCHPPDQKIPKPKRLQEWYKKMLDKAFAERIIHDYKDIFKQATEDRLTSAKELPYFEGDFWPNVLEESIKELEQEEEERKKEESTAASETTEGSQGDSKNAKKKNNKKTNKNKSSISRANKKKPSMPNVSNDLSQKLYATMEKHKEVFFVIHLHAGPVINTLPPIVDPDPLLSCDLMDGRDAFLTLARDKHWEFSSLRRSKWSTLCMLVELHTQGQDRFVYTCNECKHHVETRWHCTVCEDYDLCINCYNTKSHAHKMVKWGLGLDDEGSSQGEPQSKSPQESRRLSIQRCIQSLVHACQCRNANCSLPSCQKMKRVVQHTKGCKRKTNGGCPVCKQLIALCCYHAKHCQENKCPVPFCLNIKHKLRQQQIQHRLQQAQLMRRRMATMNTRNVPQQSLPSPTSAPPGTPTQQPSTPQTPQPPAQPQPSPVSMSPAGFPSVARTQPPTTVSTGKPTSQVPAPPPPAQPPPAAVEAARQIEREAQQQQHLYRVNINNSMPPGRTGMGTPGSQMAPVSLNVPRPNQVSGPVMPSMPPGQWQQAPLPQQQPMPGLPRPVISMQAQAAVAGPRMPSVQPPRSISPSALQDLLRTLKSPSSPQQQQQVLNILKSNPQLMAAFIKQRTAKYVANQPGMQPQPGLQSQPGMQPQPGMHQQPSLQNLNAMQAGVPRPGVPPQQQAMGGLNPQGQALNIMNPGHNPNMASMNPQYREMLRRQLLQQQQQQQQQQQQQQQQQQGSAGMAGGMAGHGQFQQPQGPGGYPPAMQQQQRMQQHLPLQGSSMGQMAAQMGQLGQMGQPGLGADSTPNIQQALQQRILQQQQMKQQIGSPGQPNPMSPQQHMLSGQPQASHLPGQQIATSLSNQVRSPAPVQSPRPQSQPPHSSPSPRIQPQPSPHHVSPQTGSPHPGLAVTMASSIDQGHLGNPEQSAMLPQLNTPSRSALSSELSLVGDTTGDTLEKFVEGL
Sequence of Histone acetyltransferase KAT2B (Homo sapiens) (Q92831 whole entry, looked up, the tested form may be a part): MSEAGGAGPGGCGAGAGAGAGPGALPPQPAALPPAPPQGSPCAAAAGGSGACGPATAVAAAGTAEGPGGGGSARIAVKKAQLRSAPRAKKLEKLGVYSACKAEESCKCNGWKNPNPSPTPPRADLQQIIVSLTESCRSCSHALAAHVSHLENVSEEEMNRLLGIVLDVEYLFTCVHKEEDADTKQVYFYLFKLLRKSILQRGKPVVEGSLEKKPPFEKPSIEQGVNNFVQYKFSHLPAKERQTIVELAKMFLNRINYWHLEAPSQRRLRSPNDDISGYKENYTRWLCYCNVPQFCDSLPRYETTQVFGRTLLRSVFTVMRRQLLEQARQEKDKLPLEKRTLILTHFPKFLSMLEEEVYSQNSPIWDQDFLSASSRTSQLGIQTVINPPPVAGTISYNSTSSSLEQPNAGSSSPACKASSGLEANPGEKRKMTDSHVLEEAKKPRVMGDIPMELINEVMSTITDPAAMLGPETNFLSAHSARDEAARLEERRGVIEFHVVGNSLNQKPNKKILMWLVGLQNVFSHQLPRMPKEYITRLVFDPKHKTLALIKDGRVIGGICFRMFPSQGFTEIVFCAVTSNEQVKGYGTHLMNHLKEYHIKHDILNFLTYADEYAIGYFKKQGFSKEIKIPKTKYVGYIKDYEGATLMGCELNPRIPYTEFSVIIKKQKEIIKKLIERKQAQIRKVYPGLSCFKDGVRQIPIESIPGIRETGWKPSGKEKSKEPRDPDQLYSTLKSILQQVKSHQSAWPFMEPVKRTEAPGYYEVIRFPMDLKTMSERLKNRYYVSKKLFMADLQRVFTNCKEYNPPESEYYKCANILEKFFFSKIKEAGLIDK

As a reminder, the inhibition is the change of the read-out against control, counted positive when it falls. What is called IC50 is the concentration needed to halve the response being measured. High values mean a need for much substance, low ones inhibition by little substance. As for `CCCCCCCCCCCC=C(C(=O)OCC)C(=O)OCC`, the inhibition result in data set [1], in data set [3], in data set [4], in data set [7], in [12] and in [13] was “Active” in each case. In addition, the inhibition result in data set [15], in data set [16], in data set [17] and in data set [18] was “Active” in each case. The result in data set [2] and in [9] was inactive. Further, the IC50 in data set [5] was 84.2 µM. For the same compound, the result in [6] was Active. Moreover, the Activity entry was “Not Active” in data set [8], 60.2% in data set [10] and “Dose-dependent effect” in data set [14]. In addition, the inhibition entry in data set [11] and in [19] was “inactive” throughout.
With `CCCCCCCCCCCCCCCC(O)=C(C(=O)OCC)C(=O)OCC`, the result in data set [2], in data set [20] and in data set [22] was inactive. The inhibition entry in data set [7], in [13] and in data set [21] was “Active” throughout.
Turning to `CCCCCCCCCCCCCCC=C(C(=O)OCC)C(=O)OCC`, the inhibition entry in data set [23], in data set [25], in data set [11], in [26], in [27] and in data set [28] was “inactive” in each case. Moreover, the inhibition result in [19] and in data set [29] was “inactive” in each case. Also, the inhibition entry in data set [1], in data set [4], in data set [15] and in [16] was “Active” each time. In data set [2], the outcome was inactive. Further, the result in data set [24] and in data set [6] was Active. Half-maximal inhibition in data set [5] (IC50) was put at 44.9 µM. For the same compound, the Activity entry is “Not Active” in data set [8], “Dose-dependent effect” in data set [9], 94.4% in [10] and “Dose-dependent effect” in data set [14]. The inhibition in data set [13] turned out to be 79%.
In the case of `CCCCCCCCCCCCCC=C(C(=O)OCC)C(=O)OCC`, the outcome in data set [2] was inactive. For the same compound, the inhibition entry in data set [3], in data set [4], in data set [12], in [13], in [17] and in data set [18] was “Active” in each case. Besides, the inhibition result in data set [30] and in [31] was “Active” each time. Besides, the result in [24] and in data set [6] was Active. For the same compound, the 50% inhibitory concentration (IC50) in [5] is 42.9 µM. The Activity result in data set [8] is “Not Active”; in data set [9], “Dose-dependent effect”; in data set [10] it was 51.8%; in [14] it was “Dose-dependent effect”. For the same compound, the inhibition result in data set [11], in data set [28] and in [19] was “inactive” throughout.
As for `CCCCCCCCCCCCCNC=C(C(=O)OCC)C(=O)OCC`, the result in data set [2], in data set [20] and in data set [22] was inactive. The result in data set [24] was Active. Also, the inhibition result in [32] was “Dose-dependent effect”. In data set [13], the inhibition result is “Active”.
